21 molecules from PubChem BioAssay AID488972 (Southern Research Specialized Biocontainment Screening …, 2010) can be followed below.

A word on the IC50: it is the concentration needed to halve the response being measured.

Activity calls are given as the source filed them.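 Rule for the calls: active = compounds blocking at least half of the virus-caused cell damage; inactive = the rest.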 Bounds are passed on as bounds.

The subject of this assay is HEp-2 RSV Long CPE, luminescence viability. The assay can be described thus: antiviral activity against RSV Long strain – cell-based, HEp-2, luminescence viability, purified and synthesized compounds, dose response (AID 488972). In outline: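 Assay system: RSV Long-infected HEp-2 cells. Times: six-day compound and virus exposure at 37 °C. Detection: luminescence-based measurement of viral cytopathic effect. Repeats: triplicate wells per dose.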
As for `Cc1ccc(NC(=O)C2CCCN2S(=O)(=O)c2cccc3ccccc23)c(C)c1` (stereo unspecified), the IC50 was > 50 µM (inactive).

Regarding `CC(C)(C)c1csc(NC(=O)c2cccnc2)n1`, the IC50 is > 50 µM (inactive). In the case of `Cc1ccc(NC(=O)[C@H]2CCCN2S(=O)(=O)c2cccc3cccnc23)c(C)c1` it was > 50 µM (inactive); in that of `CSc1ncccc1C(=O)Nc1nc(C)cs1`, > 50 µM (inactive). `Cc1csc(NC(=O)c2cccnc2)n1`: the IC50 is > 50 µM (inactive).

For `Cc1ccc(NC(=O)C2CCCN2S(=O)(=O)c2ccccc2)c(C)c1` (stereo unspecified), the IC50 was > 50 µM (inactive).

As to `Cc1ccc(NC(=O)C2CCCN2S(C)(=O)=O)c(C)c1` (stereo unspecified), the IC50 is > 50 µM (inactive). In the case of `Cc1ccc(NC(=O)C2CCCN2S(=O)(=O)c2cccc3cc(C)cnc23)c(C)c1` (stereo unspecified), the IC50 is > 50 µM (inactive).

On to `CSc1ncccc1C(=O)Nc1nc(C(C)(C)C)cs1`, for which the IC50 is 16.2 µM. For `Cc1ccc(NC(=O)CN(C)S(=O)(=O)c2cccc3cccnc23)c(C)c1`, the IC50 was > 50 µM (inactive). In the case of `Cc1ccc(NC(=O)C(C)NS(=O)(=O)c2cccc3cccnc23)c(C)c1` (stereo unspecified) it was > 50 µM (inactive); in that of `Cc1ccc(NC(=O)C2CCCN2S(=O)(=O)c2cccc3cnccc23)c(C)c1` (stereo unspecified), > 50 µM (inactive); in that of `Cc1ccc(NC(=O)C2CCCN2Cc2cccc3cccnc23)c(C)c1` (stereo unspecified), > 50 µM (inactive). As to `Cc1ccc(NC(=O)C2CCCN2S(=O)(=O)c2ccc3ncccc3c2)c(C)c1` (stereo unspecified), the IC50 was > 50 µM (inactive). For the molecule `Cc1ccc(NC(=O)C2CCCN2C(=O)c2ccccc2)c(C)c1` (stereo unspecified), the IC50 was > 50 µM (inactive).

As for `Cc1ccc(NC(=O)C2CCCN2C(=O)c2cccc3cccnc23)c(C)c1` (stereo unspecified), the IC50 is > 50 µM (inactive).

`Cc1ccc(NC(=O)[C@@H]2CCCN2S(=O)(=O)c2cccc3cccnc23)c(C)c1`: the IC50 was 7.81 µM. With `Cc1ccc(NC(=O)C2CCCN2S(=O)(=O)c2cccc3cccnc23)c(C)c1` (stereo unspecified), the IC50 is 13.2 µM.

On to `Cc1ccc(NC(=O)CNS(=O)(=O)c2cccc3cccnc23)c(C)c1`, for which the IC50 is > 50 µM (inactive). `Cc1ccc(NC(=O)C2CCCN2Cc2ccccc2)c(C)c1` (stereo unspecified): the IC50 was > 50 µM (inactive).

Turning to `O=C(Nc1ccc(C(F)(F)F)cc1[N+](=O)[O-])O[C@H]1[C@H](Cc2ccccc2)NS(=O)(=O)[C@H]2C[C@@H]3C=C[C@]12O3`, the IC50 is > 50 µM (inactive).
